Ecoli WT expand = blocks growth of wild type E. coli BW25113 | OD600 absorbance | growth inhibition, % at 100 µM | actives 0.15% (n = 98,000) | AID 710;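 active = growth inhibition above about 50% at one test dose, limit read from the data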;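 also: growth measured after 20 h incubation at 37 °C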
Her2 expr inh = inhibitors of human Her2 kinase expression | P04626 | SKBR-3 HER2 protein level, AlphaScreen, 18-24 h; active compounds read low | HER2 level % of control, % at 10 µM | actives 0.69% (n = 65,000) | AID 645;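 active = HER2 level under 5% of the carrier-only control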;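 also: lower value means stronger loss of Her2 protein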
tolC growth inh = E. coli tolC mutant growth inhibition; E. coli BW25113 tolC mutant growth, OD615; growth inhibition, % at 10 µM (by protocol); actives 2.2% (n = 65,000);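 active = growth inhibition at or above a cutoff equal to the mean over every tested compound plus 3 SD, cut at about 60% in these data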;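 also: growth measured after 20 h incubation at 37 °C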
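Material: E. coli BW25113 ΔtolC::kan, tolC deletion mutant strain. Measure: percent growth inhibition. Schedule: 37 °C, 20 h exposure. Doses: single-point testing at 10 µM. Signal: A615 absorbance measurement. Buffer or medium: kanamycin-containing LB broth (50 µg/mL).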
PostGolgi yeast = growth inhibition of a yeast mutant, post-Golgi transport screen | post-Golgi transport phenotypic cell assay | inhibition, % at 10 µM | actives 0.9% (n = 98,000) | AID 739;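 also: yeast cells grown in 1536-well plates; yeast grown about 18 h at 30C before absorbance read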
PostGolgi ctrl = growth of the yeast control strain, post-Golgi counter-screen; inhibition, % at 10 µM; AID 738; actives 5% (n = 98,000); efflux-deficient yeast background strain, growth absorbance A615, 16 h
Hits are given with their value; i = inactive; nt = not tested or not shown. Compounds with a hit are over-represented: about 6.6% of the library has one in this group of screens. Rule as the data show it, unless noted: active = inhibition above about 30%; inactive = the rest.

SMILES	Ecoli WT expand	Her2 expr inh	tolC growth inh	PostGolgi yeast	PostGolgi ctrl
Cc1cc(OCC(=O)O)c2cccc(C)c2n1	i	i	i	i	i
COc1ccc(/C=N/NC(=O)COc2ccccc2-c2ccccc2)cc1	i	nt	nt	i	55.5
O=C(CSc1nc2ccccc2c(=O)n1-c1ccc(Cl)cc1)c1ccco1	i	i	i	i	i
N/C(Cc1ccc(Cl)c(Cl)c1)=N\OC(=O)c1cccs1	i	nt	nt	i	79
CCCCn1c(NC(=O)c2ccc(F)cc2)c(C#N)c2nc3ccccc3nc21	nt	i	87.6	nt	nt
O=C(CCCn1c(=S)[nH]c2cc3c(cc2c1=O)OCO3)N1CCN(c2ccc(F)cc2)CC1	i	i	i	i	i
COc1cc(C2SCC(=O)N2CCCN(C)C)cc(OC)c1OC (configuration not stated)	i	nt	nt	i	i
Cc1nn(-c2ccccc2)c(Cl)c1C(=O)NCC(=O)O	i	i	i	i	i
CC(C)(C)NC(=O)CSc1nc2ccccc2n1-c1ccccc1	i	nt	nt	i	33
N#Cc1nc(COc2ccc(F)cc2)oc1N1CCCC1	i	i	i	i	i
CCOc1ccc2[nH]c(=O)c(CN(Cc3cccnc3)C(=O)Nc3ccccc3OC)cc2c1	i	i	i	i	i
Cc1cccc2cc(CN(Cc3ccco3)C(=O)NC3CCCCC3)c(=O)[nH]c12	i	i	64.1	i	41.4
Cc1ccc2c(CC(=O)NC3=NCCS3)coc2c1	i	i	i	i	33
COc1ccc(N(CC(=O)Nc2ccccc2C(=O)NCCc2ccccc2)S(C)(=O)=O)cc1OC	i	nt	nt	i	i
CNC(=O)c1cc(S(=O)(=O)N(C)C)ccc1Cl	i	i	i	i	i
CCOc1cc(N2CCOCC2)c(OCC)cc1NS(=O)(=O)c1ccc(Cl)s1	i	i	i	i	i
Cc1ccc(C(=O)c2coc3c2C(=O)C(=O)c2ccccc2-3)cc1	i	nt	nt	81	70
CC(C)c1ncc(C(O)c2cccc3ccccc23)n1C (configuration not stated)	i	i	i	i	i
Cc1ccc(-c2cc(-c3ccccc3)nc(Cl)n2)cc1	i	nt	nt	i	i
CCCn1nnnc1NC(=O)CSc1ccc(Cl)cc1	i	i	74.6	i	i
CCOc1ccc(S(=O)(=O)NCCOC)cc1C	i	nt	nt	i	45.4
COC(=O)c1cc(OC)c(OC)cc1NC(=S)N1CCN(Cc2ccccc2)CC1	i	nt	nt	i	i
COc1ccc(C2c3c(-c4ccccc4O)n[nH]c3C(=O)N2CCc2ccc(OC)c(OC)c2)cc1 (configuration not stated)	i	i	i	i	i
Cc1nc2nc(-c3ccco3)[nH]n2c(=O)c1Cc1ccccc1	i	i	72	i	i
COc1ccccc1NS(=O)(=O)c1cc(C(=O)N2CC(C)CC(C)C2)ccc1C (configuration not stated)	i	nt	nt	87.1	88.3
SMILES	Ecoli WT expand	Her2 expr inh	tolC growth inh	PostGolgi yeast	PostGolgi ctrl
C=CCn1c(SCC(=O)NCc2ccco2)nnc1-c1ccc2ccccc2n1	i	i	i	i	i
Clc1ccc2c(c1)CNc1c(ncnc1N1CCOCC1)O2	i	i	i	i	i
O=C1CC(C(=O)N(c2ccc(F)cc2)C(C(=O)NC2CCCC2)c2ccccn2)CS1 (configuration not stated)	i	i	i	i	i
CC1C/C(=N/NC(=O)c2cccc(F)c2)c2ccc(O)cc2C1 (configuration not stated)	i	nt	nt	i	i
COc1ccc(OC)c(NC(=O)C(=O)/C=C(\O)c2cc(OC)ccc2OC)c1	i	nt	nt	i	30.4
O=C(Nc1ccc(Cl)cc1)NC1CCCCC1Cc1ccco1 (configuration not stated)	i	nt	nt	i	i
COc1ccc(OC)c(C2=NOC(C(=O)Nc3cccc(C(C)=O)c3)C2)c1 (configuration not stated)	i	i	i	i	i
CCCOc1ccc(C2C(C(=O)c3ccc(C)o3)=C(O)C(=O)N2Cc2cccnc2)cc1 (configuration not stated)	nt	i	67	nt	nt
O=C(Nc1ccccc1)Nc1ccc(S(=O)(=O)N2CCCCC2)cc1	i	i	100	i	30
CCOc1cc(S(=O)(=O)N2CCCCCC2)ccc1F	i	nt	nt	i	i
Cc1ccc(-n2c(C)cc(C(=O)CSc3nncs3)c2C)cc1	i	i	i	i	48
COc1ccc(C)cc1S(=O)(=O)N(C)CC(=O)N1CCCCCC1	i	i	i	i	i
O=C(Nc1ccc(C(F)(F)F)cc1)C1CCCN1S(=O)(=O)c1cccc2cccnc12 (configuration not stated)	i	i	76	i	30
COc1ccc(-n2c(C)cc(C(=O)COC(=O)Cn3cnc4ccccc43)c2C)cc1	i	i	63	i	i
O=S(=O)(NCCOCC(F)(F)C(F)F)c1ccc2oc3ccccc3c2c1	i	i	i	i	41
Cc1ccc(OCn2c(=O)sc3ccccc32)cc1	i	i	i	i	i
O=C(CSc1nnc(-c2c[nH]c3ccccc23)o1)N(Cc1ccccc1)c1ccc(F)cc1	i	i	i	i	53
c1ccc(Nc2nc(N3CCOCC3)nc(N3CCOCC3)n2)cc1	i	i	i	i	32.2
O=C(NCC1CCCO1)C1CC(c2ccccc2Cl)=NO1 (configuration not stated)	i	nt	nt	i	i
C=C(C)C1Cc2c(C)nn(-c3ccccc3)c2C1 (configuration not stated)	i	i	i	i	i
COC(=O)c1ccsc1NC(=O)CN1CCN(c2ccc(F)cc2)CC1	i	i	70	i	i
O=C(CN(C(=O)CNC(=O)c1ccco1)c1ccc2c(c1)OCO2)NC1CCCCC1	i	i	i	i	i
CC(=O)NS(=O)(=O)c1ccc(NC(=S)NC(=O)C(C)C)cc1	i	nt	nt	i	36
COc1ccc(N2C(=O)CSC23C(=O)N2c4c(cccc43)C(C)=CC2(C)C)cc1 (configuration not stated)	i	nt	nt	i	32
O=C(OCn1nnc2ccccc2c1=O)c1ccc2c(=O)n3c(nc2c1)CCC3	i	i	i	i	i
SMILES	Ecoli WT expand	Her2 expr inh	tolC growth inh	PostGolgi yeast	PostGolgi ctrl
CCCCC(CC)COC1(c2ccccc2)OC(=O)c2ccccc21 (configuration not stated)	i	nt	nt	i	i
O=C(COc1ccc(Cl)cc1)Nc1nnc(-c2ccc3c(c2)CCCC3)o1	i	i	100.0	i	i
N=c1nc(N)nc2n1NC(c1ccc(F)cc1)=CS2	i	i	i	99.4	i
Cc1ccc(-c2nnn(CC(=O)N3CCCc4ccccc43)n2)cc1	i	nt	nt	i	i
CCN(CC)S(=O)(=O)c1cc(Br)c(C)cc1OC	i	i	i	i	33
O=C(NCc1ccco1)C1CC(c2c(Cl)cccc2Cl)=NO1 (configuration not stated)	i	nt	nt	i	i
COCCNS(=O)(=O)c1ccc(SC)cc1	i	i	i	i	i
O=C(OCn1ncc(Cl)c(Cl)c1=O)c1ccc(C(F)(F)F)cc1	i	nt	nt	109	68
CCCC1=C(C(=O)OCC)C(c2ccc(O)cc2)n2ncnc2N1 (configuration not stated)	i	i	i	i	i
COc1ccc(OC)c(NC(=O)C2CC(C)=C(C)CC2C(=O)O)c1 (configuration not stated)	i	i	i	i	i
CCc1ccc2[nH]c(=O)c(C(c3nnnn3CC3CCCO3)N3CCN4CCCC4C3)cc2c1 (configuration not stated)	i	i	i	i	30
CC(=O)NS(=O)(=O)c1ccc(NC(=S)NC(=O)c2ccco2)cc1	i	nt	nt	i	i
O=C(COC(=O)[C@H](Cc1ccccc1)NC(=O)c1ccco1)NCc1ccccc1	i	nt	nt	i	i

Compound activity deposited in PubChem BioAssay by SRMLSC.
